Source: PubChem (several laboratories)
NR2E3 ag-1 = NR2E3 agonists in two-hybrid cells, primary screen, cell-based, luminescence, CHO-S, Gal4-NCOR/VP16-NR2E3 | luciferase | inhibition of corepressor binding, % at 3.98 µM | 0.35% of 360,000 active;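 active = inhibition above the mean of all tested compounds plus 3 SD, cut at about 70% in these data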;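 note: 0% = DMSO with NR2E3 transfected cells and 100% = cells lacking NR2E3 construct; higher means lower luciferase signal from less NR2E3 corepressor binding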
Target sequence (Q9Y5X4 whole entry, looked up, the tested form may be a part): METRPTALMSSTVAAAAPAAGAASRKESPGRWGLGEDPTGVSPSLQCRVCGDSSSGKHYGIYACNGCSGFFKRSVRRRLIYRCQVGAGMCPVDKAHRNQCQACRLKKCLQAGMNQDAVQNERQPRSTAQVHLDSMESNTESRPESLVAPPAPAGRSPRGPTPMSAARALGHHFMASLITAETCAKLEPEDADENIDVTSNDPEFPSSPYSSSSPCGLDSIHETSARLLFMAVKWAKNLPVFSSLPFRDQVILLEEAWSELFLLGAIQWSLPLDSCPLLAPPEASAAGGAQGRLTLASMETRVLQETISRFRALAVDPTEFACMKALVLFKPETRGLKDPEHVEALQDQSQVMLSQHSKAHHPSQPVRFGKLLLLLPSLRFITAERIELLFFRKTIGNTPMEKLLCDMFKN
proKLK7 act = proKLK7 zymogen activators, primary screen, biochemical, fluorescence intensity. Kallikrein-7 (Homo sapiens), P49862. purified proKLK7, EDANS-DABCYL substrate fluorescence; 100% is mature enzyme control, 0% vehicle. activation, % at 7 µM. 0.9% of 370,000 active. AID 652039, 2013;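 active = activation above the mean of all tested compounds plus 3 SD, computed per campaign excluding outliers beyond control limits, cut at about 13% in these data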
Target sequence (P49862 whole entry, looked up): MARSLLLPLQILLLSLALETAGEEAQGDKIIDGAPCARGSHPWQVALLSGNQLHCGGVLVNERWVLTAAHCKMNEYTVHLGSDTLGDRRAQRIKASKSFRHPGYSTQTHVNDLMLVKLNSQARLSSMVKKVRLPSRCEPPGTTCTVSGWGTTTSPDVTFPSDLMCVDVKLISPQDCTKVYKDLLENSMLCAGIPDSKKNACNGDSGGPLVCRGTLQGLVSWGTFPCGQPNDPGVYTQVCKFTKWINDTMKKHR
NR2E3 ag-2 = inhibitors of NR2E3-RetCOR corepressor binding, primary screen, NR2E3 agonist project, biochemical, TR-FRET, GST-NR2E3, biotin-RetCOR. inhibition of corepressor binding, % at 4.78 µM. 0.12% of 320,000 active. 1536-well. Photoreceptor-specific nuclear receptor (Homo sapiens), Q9Y5X4;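 active = percent inhibition above the cutoff of mean plus 3 SD of all tested compounds, set per screening campaign, cut at about 20% in these data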;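 note: 0% = DMSO wells and 100% = biotin wells as full block of FRET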
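Material: NR2E3–RetCOR corepressor complex / Incubation: Compound–protein incubation for 5 h at 4 °C / Dosing: compound at 4.8 µM, single dose / Detection: time-resolved FRET / Benchmarks: high control biotin, low control 0.6% DMSO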
ADAM17 inh = ADAM17 inhibitors, primary screen, biochemical, QFRET. recombinant ADAM17, EDANS/DABCYL FRET peptide cleavage. inhibition, % at 6.95 µM. 0.83% of 370,000 active;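 active = inhibition above the mean of compounds lying between control limits plus 3 SD, set per campaign, cut at about 8.5% in these data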;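 note: 0% = DMSO-only wells as the low control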
ADAM10 inh = human ADAM10 inhibitors, primary screen, biochemical, QFRET, HTS; recombinant ADAM10, EDANS/DABCYL FRET peptide cleavage, 3 h; inhibition, % at 7 µM; 0.62% of 370,000 active;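 active = inhibition above a per-campaign cutoff equal to the mean of compounds falling between control-based bounds plus 3 SD, cut at about 20% in these data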;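 note: 0% = DMSO wells while the 100% control is not disclosed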
GASC-1 inh = inhibitors of GASC-1 histone demethylase, primary screen, biochemical, fluorescence, DELFIA europium; Lysine-specific demethylase 4C (Homo sapiens), Q9H3R0; GST-JMJD2C(1-420) H3K9me3 demethylation; inhibition, % at 2.35 µM; AID 2099, 2009; 0.069% of 330,000 active;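 active = more than half of a compound's replicate wells show inhibition beyond 50%, single wells judged on their own value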;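 note: signal counts dimethyl H3K9 product captured on neutravidin plate; 0% = median of DMSO wells and 100% = 0.3 times that DMSO median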
ADAM10 counter = ADAM10 inhibitors, counter-screen for ADAM17 exosite inhibitor project, biochemical, FRET, human ADAM10; shares compounds with ADAM17 inh; recombinant ADAM10, EDANS/DABCYL FRET peptide cleavage, 3 h; inhibition, % at 6.95 µM; 47% of 2,900 active; AID 743256, 2014;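 active = mean inhibition over the triplicate runs exceeds the activity threshold set in the earlier primary screen, cut at about 20% in these data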;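 note: 0% = DMSO wells and 100% = marimastat wells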
ADAM17 confirm = ADAM17 inhibitors, hit retest, confirmation, biochemical, QFRET peptide cleavage. shares compounds with ADAM17 inh. recombinant ADAM17, EDANS/DABCYL QFRET peptide cleavage. inhibition, % at 6.95 µM. 65% of 2,900 active. AID 743257, 2014;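 active = mean inhibition across replicates above the hit cutoff set in the primary screen, cut at about 8.5% in these data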;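 note: 0% = DMSO wells and 100% = marimastat wells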
* = called active by the depositor; nt = no result shown; ! = not active in a repeat. This is a sample that favours compounds with a hit; in the whole collection about 2.5% have one here.

SMILES	NR2E3 ag-1	proKLK7 act	NR2E3 ag-2	ADAM17 inh	ADAM10 inh	GASC-1 inh	ADAM10 counter	ADAM17 confirm
O=C(CN1C(=O)NC2(CCCCC2)C1=O)Nc1ccc2c(c1)OCCCO2	-106	0	2	11*	1	-8	4	2
O=C(CNC(=O)OCc1ccccc1)NC1(C(=O)O)CCCC1	-28	-1	nt	-1	-5	nt	nt	nt
CCC(CC)C(=O)Nc1cccc(C(=O)Nc2ccc(S(=O)(=O)Nc3ccc(C)cc3)cc2)c1	5	0	1	8.8*	18	1	22*	17*
CCOC(=O)C1CCCCN1S(=O)(=O)c1cc2c(cc1C)NC(=O)CO2 (stereo not drawn)	-25	0	4	-1	-2	-14	nt	nt
COc1ccc(NC(=O)CCSc2ccc(C)cc2)cc1	-8	0	0	3	9	5	nt	nt
Cc1ccc(SCCC(=O)Nc2ccc(Br)c(C)c2)cc1	2	0	-1	12*	19	8	31*	17*
Cc1csc(NC(=O)CCn2c(=O)oc3ccc(Cl)cc32)n1	0	0	2	8.7*	-6	22	-3	1
CC1Oc2ccccc2N(CC(=O)Nc2ccc3c(c2)OCCO3)C1=O (stereo not drawn)	-15	-1	1	10.0*	10	-5	-6	-1
CC(c1nnnn1C1CCCCC1)N(Cc1ccccc1)Cc1cccnc1 (stereo not drawn)	-2	0	0	9.4*	18	0	4	2
NC(=O)c1cc2cc(Cl)ccc2oc1=Nc1cccc(C(F)(F)F)c1	-5	0	3	-7	-17	7	nt	nt
Cc1cccc(S(=O)(=O)NC(Cc2c[nH]c3ccccc23)C(=O)O)c1 (stereo not drawn)	-1	0	-3	-1	-3	-10	nt	nt
COc1ccc(CCN(C(=O)C(F)(F)F)C(C(=O)NC2CCCCC2)c2ccc(C)s2)cc1 (stereo not drawn)	9	0	0	9.1*	3	-5	-2	1
Cc1ccc(C)c(S(=O)(=O)N(C)Cc2cccs2)c1	-12	0	0	8.8*	-1	10	23*	12*
CCOc1cccc(OCCOc2ccc(C(=O)c3ccccc3)cc2)c1	-25	0	2	10*	10	1	20	14*
Cc1ccc(S(=O)(=O)N2CCCCC2)cc1NC(=O)COc1ccccc1F	-1	1	1	2	0	4	nt	nt
CC(=O)C1=CCC(c2ccc(Cl)cc2)N(S(=O)(=O)c2ccc(C)cc2)C1 (stereo not drawn)	-11	1	nt	12*!	19	nt	9	3
O=C(O)c1ccc2c(c1)N(Cc1cccc(F)c1)C(=O)CS2	18	-1	-2	8.9*	15	-6	4	3
COc1ccc(CC(N)c2csc(NC(=O)C(c3ccccc3)c3ccccc3)n2)cc1 (stereo not drawn)	-19	0	nt	7	8	nt	nt	nt
Cc1onc(-c2ccc(Cl)cc2)c1-c1ccn(S(=O)(=O)c2ccccc2)n1	nt	0	nt	14*	17	nt	11	10*
O=C(Nc1cccnc1)c1ccc(N2CCCC2)c([N+](=O)[O-])c1	-19	0	-5	4	16	-3	nt	nt
CCc1nnc(NS(=O)(=O)c2ccc(NC(=O)c3cccc(Br)c3)cc2)s1	15	0	1	9.6*	2	-5	0	3
COc1ccc(C)cc1N(C(=O)c1snc(C(N)=O)c1N)C(C(=O)NC1CCCCC1)c1ccc(C)o1 (stereo not drawn)	-32	-1	nt	-6	-16	-12	nt	nt
C#CCN(C[C@H]1[C@H](OC(=O)Nc2cccs2)[C@H](OC(=O)Nc2cccs2)CN(C(=O)OC(C)C)N1C(=O)OC(C)C)S(=O)(=O)c1ccc(C)cc1	nt	0	nt	12*	10	nt	33*	19*
O=S1(=O)CCOC[C@H](Cc2ccccc2)N1Cc1cccc(C(F)(F)F)c1	-4	-1	3	11*	0	3	10	5
NS(=O)(=O)c1ccc(N/N=C2/CCCCC2C2CCCCC2)c([N+](=O)[O-])c1 (stereo not drawn)	-3	1	1	12*	18	8	17	8.7*
SMILES	NR2E3 ag-1	proKLK7 act	NR2E3 ag-2	ADAM17 inh	ADAM10 inh	GASC-1 inh	ADAM10 counter	ADAM17 confirm
CCCS(=O)(=O)NC(=O)C1(C)CCCN(C(=O)C2(c3ccc(Cl)cc3)CCCC2)C1 (stereo not drawn)	19	0	nt	-3	-4	nt	nt	nt
COc1ccccc1NC(=O)C(=O)N/N=C(\C)CC(=O)Nc1ccc(OCc2ccccc2)cc1	-43	0	-3	3	4	5	nt	nt
O=C(Oc1ccc(Br)cc1C(=O)/C=C/c1ccccc1F)c1ccco1	-30	1	1	11*	20	2	11	5
CCOC(=O)c1sc(SC)c2c1CCCC2=O	11	0	2	9.3*	15	4	-5	0
COc1ccccc1N1C(=O)Cc2ccccc2C1=O	1	-2	1	-4	2	0	nt	nt
Cc1cc(N2CCN(C(=O)Oc3ccc(C(F)(F)F)cc3)CC2)c2ccccc2n1	nt	0	nt	-1	5	nt	nt	nt
Cc1ccc(NC(=S)NC(=O)c2ccc(F)cc2)cc1S(=O)(=O)Nc1cccc(Cl)c1	-15	1	-1	-1	4	-5	nt	nt
Cc1c(C)c2ccc(OCC(=O)NCCN3CCOCC3)c(C)c2oc1=O	-27	0	1	-60	-187	-15	nt	nt
Cc1ccc(/C=C/C(=O)Nc2ccc([N+](=O)[O-])cc2)o1	-44	-1	2	5	14	-10	nt	nt
O=C(Nc1cccc([N+](=O)[O-])c1)Nc1cccc([N+](=O)[O-])c1	-13	0	-1	-4	13	-1	nt	nt
O=C(NCC(=O)N1CC=C(c2ccccc2)CC1)c1ccc(F)cc1	5	0	nt	0	-12	10	nt	nt
